A short description of series [1]: Antibacterial activity against Pseudomonas antimicrobica DSM 8361 after 36 hrs by disc diffusion method. To be noted: burkholderia gladioli.
The test system of series [2] is Saccharomyces cerevisiae. Put plainly: Antifungal activity against Saccharomyces cerevisiae DSM 1333 after 36 hrs by disc diffusion method. The class given is organism-based. The conditions noted are these: in vivo. On the technique in general: Agar diffusion results depend on both activity and mobility in agar.
Series [3] relates to Nakaseomyces glabratus. Put plainly: Antifungal activity against Candida glabrata DSM 11226 after 48 hrs. The conditions noted are these: in vivo. The class given is organism-based. The method in brief: (§1)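 MIC against the yeast strains determined according to DIN 58940-84; clotrimazole as positive control.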
Series [4] is described as follows: Antifungal activity against Aspergillus brasiliensis DSM 1988 after 36 hrs by disc diffusion method.
Series [5] concerns Yarrowia lipolytica. Put plainly: Antifungal activity against Yarrowia lipolytica DSM 1345 after 36 hrs by disc diffusion method. The class given is organism-based. The conditions noted are these: in vivo.
The test system of a further series is HL-60. Description: Cytotoxicity against human HL60 cells after 24 hrs by MTT assay. It counts as cell-based. The conditions noted are these: HL-60, 24 h. In outline: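 MTT colorimetric assay on HL-60 promyelocytic leukemia cells (RPMI 1640, 10% FBS, no antibiotics, 37 °C, 5% CO2) as a preliminary screen for unspecific cytotoxicity; cisplatin as reference.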
For orientation: Tetrazolium dyes change colour on reduction, which living cells bring about.

The next series has as its system Escherichia coli. Put plainly: Antibacterial activity against Escherichia coli DSM 426 after 36 hrs by disc diffusion method. It counts as organism-based. The conditions noted are these: in vivo.
In series [6] the target is T1, 7-dehydrocholesterol reductase (Homo sapiens) (UniProt Q9UBM7).
T1 sequence (whole entry): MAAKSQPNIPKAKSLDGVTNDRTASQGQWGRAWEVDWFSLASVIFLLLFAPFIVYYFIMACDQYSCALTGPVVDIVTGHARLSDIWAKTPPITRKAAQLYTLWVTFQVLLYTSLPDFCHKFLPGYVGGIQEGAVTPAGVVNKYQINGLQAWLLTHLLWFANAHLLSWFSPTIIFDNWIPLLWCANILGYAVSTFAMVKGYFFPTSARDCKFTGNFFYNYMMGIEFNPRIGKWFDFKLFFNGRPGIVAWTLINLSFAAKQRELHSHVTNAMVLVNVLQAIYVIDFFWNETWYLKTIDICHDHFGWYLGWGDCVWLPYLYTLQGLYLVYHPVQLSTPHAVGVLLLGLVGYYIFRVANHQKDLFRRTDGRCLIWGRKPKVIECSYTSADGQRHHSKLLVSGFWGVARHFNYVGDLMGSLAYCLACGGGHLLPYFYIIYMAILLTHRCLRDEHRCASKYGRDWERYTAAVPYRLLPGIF
Description: Inhibition of 7-dehydrocholesterol reductase in human HL60 cells assessed as accumulation of 7-dehydrocholesterol at 50 uM after 24 hrs by GC/MS analysis. The class given is cell-based. To be noted: HL-60. In outline: (§2)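 HL-60 cells (1 × 10⁶) in lipid-free HL-60 medium given inhibitor at 50 μM or 1 μM (ethanol blank) for 24 h at 37 °C, 5% CO2. Pellet saponified in 1 M NaOH, 1 h at 70 °C, then TBME microextraction with cholestane internal standard. GC-MS sterol pattern compared with blanks and with AY 9944 and BM 15.766 references.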

A short description of series [7]: Antifungal activity against Hyphopichia burtonii DSM 70663 after 36 hrs by disc diffusion method.
For series [8], the system named is Saccharomyces cerevisiae. Description: Antimicrobial activity against Saccharomyces cerevisiae DSM 1333 after 48 hrs. The class given is organism-based. To be noted: in vivo. In outline: as §1
Series [9] relates to Nakaseomyces glabratus. Put plainly: Antifungal activity against Candida glabrata DSM 11226 after 36 hrs by disc diffusion method. It counts as organism-based. To be noted: in vivo.
The target of series [10] is T1, 7-dehydrocholesterol reductase (Homo sapiens). Put plainly: Inhibition of 7-dehydrocholesterol reductase in human HL60 cells assessed as accumulation of 7-dehydrocholesterol at 1 uM after 24 hrs by GC/MS analysis. It counts as cell-based. To be noted: HL-60. The method in brief:
as §2

The nature of series [11]: Antibacterial activity against Staphylococcus equorum DSM 20675 after 36 hrs by disc diffusion method.
Series [12] is described as follows: Antibacterial activity against Streptococcus entericus DSM 14446 after 36 hrs by disc diffusion method.
Series [13] deals with Yarrowia lipolytica. Description: Antifungal activity against Yarrowia lipolytica DSM 1345 after 48 hrs. The class given is organism-based. The conditions noted are these: in vivo. In outline: as §1
The target of series [14] is 3-beta-hydroxysteroid-Delta(8),Delta(7)-isomerase (Homo sapiens) (UniProt Q15125). Put plainly: Inhibition of delta8,7-isomerase in human HL60 cells assessed as accumulation of zymostenol at 1 uM after 24 hrs by GC/MS analysis. The class given is cell-based. To be noted: HL-60. The method in brief: as §2
The target is the same in series [15]. Put plainly: Inhibition of delta8,7-isomerase in human HL60 cells assessed as accumulation of zymostenol at 50 uM after 24 hrs by GC/MS analysis. To be noted: HL-60. It counts as cell-based. The method in brief:
as §2

Molecules are shown by their SMILES. Activity calls are given as the source filed them. The calls are words filed in the database; no cut-off is given here. A value given as a limit tells only on which side of the number the result lay.

From ChEMBL document CHEMBL2169759, “A new class of selective and potent 7-dehydrocholesterol reductase inhibitors” (J Med Chem, 2012) come the findings set out here.

Sequence of 3-beta-hydroxysteroid-Delta(8),Delta(7)-isomerase (Homo sapiens) (Q15125 whole entry): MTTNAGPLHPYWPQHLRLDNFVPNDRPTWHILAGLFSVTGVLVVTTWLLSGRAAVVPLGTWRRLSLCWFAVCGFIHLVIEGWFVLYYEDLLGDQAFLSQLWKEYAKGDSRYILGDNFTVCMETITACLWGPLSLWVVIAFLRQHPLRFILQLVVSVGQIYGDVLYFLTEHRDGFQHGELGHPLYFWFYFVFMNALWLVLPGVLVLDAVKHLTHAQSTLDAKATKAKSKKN

Usually IC50 stands for the point on the concentration scale where inhibition reaches its midpoint. Read a low IC50 as greater potency. With `COc1cc2c(cc1O)CCN(CCc1ccccc1OC)C2`, the Activity result (in [1]; with Saccharomyces cerevisiae [2]; in series [4]; with Yarrowia lipolytica [5]; with Escherichia coli; in series [7]) was “Non-toxic” each time. Besides, the Activity entry (in the series with Nakaseomyces glabratus [9]; in series [11]; in [12]) was “Non-toxic” throughout. Also, the MIC against Nakaseomyces glabratus [3], against Saccharomyces cerevisiae [8] and against Yarrowia lipolytica [13] was above 20 µg/mL each time. Further, in the series on HL-60, the IC50 was above 50 µM. Further, in series [6], the “7-dehydrocholesterol accumulation (active/not active)” value is “Active”. Also, the “7-DHCR inhibition (active/not active)” value in series [10] is “inactive”.

With `COc1ccc(CCN2CCc3cc(OC)c(O)cc3C2)cc1`, the Activity result (in series [1]; in the series on Saccharomyces cerevisiae [2]; in [4]; with Yarrowia lipolytica [5]; in the series on Escherichia coli; in series [7]) was “Non-toxic” throughout. Further, the Activity result (in the series on Nakaseomyces glabratus [9]; in [11]; in [12]) was “Non-toxic” in each case. Moreover, the MIC against Nakaseomyces glabratus [3], in the series with Saccharomyces cerevisiae [8] and with Yarrowia lipolytica [13] was above 20 µg/mL each time. For the same molecule, the “inhibition (active/not active)” value in series [14] is “inactive”. Moreover, the IC50 in the series with HL-60 was above 50 µM. Further, the “7-dehydrocholesterol accumulation (active/not active)” value in series [6] was “inactive”. For the same molecule, in series [15], the “isomerase inhibition (active/not active)” value was “inactive”. In addition, the “7-DHCR inhibition (active/not active)” value in [10] was “inactive”.

Take `COc1ccc(CCN2CCc3cc(OC)c(OC)cc3C2)cc1`: the Activity entry (in [1]; with Saccharomyces cerevisiae [2]; in series [4]; in the series with Yarrowia lipolytica [5]; in the series on Escherichia coli; in [7]) was “Non-toxic” in each case. Also, the Activity entry (in the series on Nakaseomyces glabratus [9]; in series [11]; in series [12]) was “Non-toxic” each time. For the same molecule, the MIC with Nakaseomyces glabratus [3], against Saccharomyces cerevisiae [8] and against Yarrowia lipolytica [13] was above 20 µg/mL throughout. In addition, the “inhibition (active/not active)” value in series [14] was “Active”. In the series with HL-60, this molecule came in with an IC50 above 50 µM. In addition, in series [6], the “7-dehydrocholesterol accumulation (active/not active)” value was “inactive”. In addition, in [15], the “isomerase inhibition (active/not active)” value is “Active”. The “7-DHCR inhibition (active/not active)” value in [10] was “inactive”.

With `COc1ccc(CCN2CCc3cc(OC)ccc3C2)cc1`, the Activity result (in series [1]; in the series with Saccharomyces cerevisiae [2]; in [4]; in the series on Yarrowia lipolytica [5]; with Escherichia coli; in [7]) was “Non-toxic” throughout. Further, the Activity result (in the series with Nakaseomyces glabratus [9]; in series [11]; in [12]) was “Non-toxic” in each case. Also, the MIC with Nakaseomyces glabratus [3], against Saccharomyces cerevisiae [8] and in the series with Yarrowia lipolytica [13] was above 20 µg/mL throughout. For the same molecule, in series [14], the “inhibition (active/not active)” value was “Active”. Also, the IC50 in the series with HL-60 was above 50 µM. Moreover, the “7-dehydrocholesterol accumulation (active/not active)” value in series [6] is “inactive”. The “isomerase inhibition (active/not active)” value in series [15] is “Active”. For the same molecule, in series [10], the “7-DHCR inhibition (active/not active)” value is “inactive”.

Take `COc1ccc(CCN2CCc3cc(O)c(OC)cc3C2)cc1`: the Activity result in [1] is listed as “Non-toxic”; in the series with Saccharomyces cerevisiae [2], “Non-toxic”; in series [4], “Non-toxic”; in the series on Yarrowia lipolytica [5], “Non-toxic”; in the series with Escherichia coli, “Non-toxic”; in [7], “Toxic”. The Activity result (in the series on Nakaseomyces glabratus [9]; in series [11]; in series [12]) was “Non-toxic” each time. Besides, the MIC in the series on Nakaseomyces glabratus [3], against Saccharomyces cerevisiae [8] and in the series with Yarrowia lipolytica [13] was above 20 µg/mL throughout. The same molecule displayed an IC50 in the series on HL-60 above 50 µM. In addition, the “7-dehydrocholesterol accumulation (active/not active)” value in series [6] is “Active”. In addition, the “isomerase inhibition (active/not active)” value in [15] was “Active”. Further, the “7-DHCR inhibition (active/not active)” value in series [10] is “Active”.

Turning to `COc1ccc2c(c1)CCN(CCc1ccccc1)C2`, the Activity entry (in [1]; in the series on Saccharomyces cerevisiae [2]; in [4]; in the series on Yarrowia lipolytica [5]; with Escherichia coli; in [7]) was “Non-toxic” each time. Besides, the Activity result (in the series with Nakaseomyces glabratus [9]; in [11]; in [12]) was “Non-toxic” throughout. The MIC in the series with Nakaseomyces glabratus [3], in the series with Saccharomyces cerevisiae [8] and in the series on Yarrowia lipolytica [13] was above 20 µg/mL throughout. Also, the “inhibition (active/not active)” value in [14] is “Active”. The same molecule registered an IC50 in the series with HL-60 above 50 µM. For the same molecule, the “7-dehydrocholesterol accumulation (active/not active)” value in [6] is “inactive”. Besides, the “isomerase inhibition (active/not active)” value in series [15] was “Active”. Also, in series [10], the “7-DHCR inhibition (active/not active)” value was “inactive”.

Consider `Oc1ccc(CCN2CCc3cc(O)ccc3C2)cc1`, for which the Activity entry (in series [1]; with Saccharomyces cerevisiae [2]; in series [4]; in the series with Yarrowia lipolytica [5]; with Escherichia coli; in series [7]) was “Non-toxic” throughout. In addition, the Activity entry (in the series on Nakaseomyces glabratus [9]; in [11]; in [12]) was “Non-toxic” throughout. The MIC with Nakaseomyces glabratus [3], against Saccharomyces cerevisiae [8] and with Yarrowia lipolytica [13] was above 20 µg/mL each time. In the series with HL-60, the IC50 was above 50 µM. Moreover, the “7-dehydrocholesterol accumulation (active/not active)” value in series [6] is “Active”. The “7-DHCR inhibition (active/not active)” value in [10] is “inactive”.

For the molecule `COc1cc2c(cc1O)CCN(CCc1ccc(F)cc1)C2`, the Activity entry in series [1] is on record as “Non-toxic”; with Saccharomyces cerevisiae [2], “Non-toxic”; in series [4], “Non-toxic”; with Yarrowia lipolytica [5], “Non-toxic”; with Escherichia coli, “Non-toxic”; in series [7], “Toxic”. Besides, the Activity result (with Nakaseomyces glabratus [9]; in [11]; in series [12]) was “Non-toxic” throughout. Also, the MIC against Nakaseomyces glabratus [3], in the series on Saccharomyces cerevisiae [8] and against Yarrowia lipolytica [13] was above 20 µg/mL throughout. This molecule showed a half-maximal inhibitory concentration (IC50) in the series with HL-60 above 50 µM. For the same molecule, the “7-dehydrocholesterol accumulation (active/not active)” value in series [6] was “Active”. Besides, the “isomerase inhibition (active/not active)” value in [15] is “Active”. Further, the “7-DHCR inhibition (active/not active)” value in series [10] is “Active”.

`COc1ccc(CCN2CCc3cc4c(cc3C2)OCO4)cc1`: the Activity result (in [1]; in the series with Saccharomyces cerevisiae [2]; in series [4]; with Yarrowia lipolytica [5]; in the series on Escherichia coli; in series [7]) was “Non-toxic” throughout. Moreover, the Activity entry (with Nakaseomyces glabratus [9]; in series [11]; in series [12]) was “Non-toxic” each time. The MIC in the series with Nakaseomyces glabratus [3], against Saccharomyces cerevisiae [8] and against Yarrowia lipolytica [13] was above 20 µg/mL in each case. In addition, the “inhibition (active/not active)” value in series [14] is “Active”. The IC50 in the series with HL-60 was above 50 µM. Further, the “7-dehydrocholesterol accumulation (active/not active)” value in series [6] is “inactive”. The “isomerase inhibition (active/not active)” value in series [15] was “Active”. In addition, the “7-DHCR inhibition (active/not active)” value in [10] is “inactive”.

Consider `Clc1ccccc1C(c1ccccc1)(c1ccccc1)n1ccnc1` [CLOTRIMAZOLE], for which the MIC against Nakaseomyces glabratus [3], against Saccharomyces cerevisiae [8] and in the series with Yarrowia lipolytica [13] was below 1 µg/mL each time.
